Reference: ChEMBL document CHEMBL1122854, “Novel bis[1,6-dihydro-6,6-dimethyl-1,3,5-triazine-2,4-diamines] as antitrypanosomal agents” (1985)

test system: Trypanosoma brucei rhodesiense; test: Antitrypanosomal activity against Trypanosoma rhodesiense infections in mice, 424 mg/kg administered subcutaneously; assay type: functional; settings: route subcutaneous
How it was run: (§1)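 IUR/HA Swiss mice (six weeks old, 30-32 g) infected i.p. with Wellcome CT strain T. rhodesiense. A single subcutaneous dose in peanut oil was given about 2 h after inoculation, with five mice per dose level. Positive control was stilbamidine or 2-hydroxystilbamidine isethionate at 40 mg/kg. Deaths before day 4 were scored toxic, and 30-day survivors cured.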

In order of falling Toxic:
1. CC1(C)N=C(N)N=C(N)N1c1ccc2c(c1)S(=O)(=O)c1cc(N3C(N)=NC(N)=NC3(C)C)ccc1C2.Cl.Cl  5
2. CC1(C)N=C(N)N=C(N)N1c1ccc(OCCCCCCOc2ccc(N3C(N)=NC(N)=NC3(C)C)cc2)cc1.Cl.Cl  5
3. CC1(C)N=C(N)NC(Nc2ccc(NC3=NC(C)(C)N=C(N)N3)cc2)=N1.Cl.Cl  5
4. CC1(C)N=C(N)N=C(N)N1c1ccc(Cc2ccc(N3C(N)=NC(N)=NC3(C)C)cc2[N+](=O)[O-])c([N+](=O)[O-])c1.Cl.Cl  5
5. CC1(C)N=C(N)N=C(N)N1c1ccc2oc3ccc(N4C(N)=NC(N)=NC4(C)C)cc3c2c1.Cl.Cl  5

test system: Trypanosoma brucei rhodesiense; test: Antitrypanosomal activity was evaluated against Trypanosoma rhodesiense infections in mice, at dose 424 mg/kg, administered subcutaneously;Toxic; assay type: functional; settings: route subcutaneous; how it was run: as §1

In order of falling Toxic:
1. Cc1ccc(N2C(N)=NC(N)=NC2(C)C)cc1NC(=O)Nc1cc(N2C(N)=NC(N)=NC2(C)C)ccc1C.Cl.Cl  3
2. CC1(C)N=C(N)NC(Nc2ccc(CCc3ccc(NC4=NC(C)(C)N=C(N)N4)cc3)cc2)=N1.Cl  3
3. CC1(C)N=C(N)N=C(N)N1c1cccc2c(N3C(N)=NC(N)=NC3(C)C)cccc12.Cl.Cl  3
4. CC1(C)N=C(N)N=C(N)N1c1ccc(CC(Cc2ccc(N3C(N)=NC(N)=NC3(C)C)cc2)C(=O)O)cc1.Cl.Cl  2

test system: Mus musculus; test: Antitrypanosomal activity was evaluated against Trypanosoma rhodesiense infections in mice, at dose 6.6 mg/kg, administered subcutaneously; assay type: functional; settings: route subcutaneous; how it was run: as §1

`CC1(C)N=C(N)N=C(N)N1c1ccc(OCCCCCCOc2ccc(N3C(N)=NC(N)=NC3(C)C)cc2)cc1.Cl.Cl` was tested, and the Toxic was 1.

test system: Trypanosoma brucei rhodesiense; test: Antitrypanosomal activity was evaluated against Trypanosoma rhodesiense infections in mice, at dose 26 mg/kg, administered subcutaneously; assay type: functional; settings: route subcutaneous; how it was run: as §1

Molecule `CC1(C)N=C(N)N=C(N)N1c1ccc(OCCCCCCOc2ccc(N3C(N)=NC(N)=NC3(C)C)cc2)cc1.Cl.Cl` has a Toxic of 5.

test system: Trypanosoma brucei rhodesiense; test: Antitrypanosomal activity was evaluated against Trypanosoma rhodesiense infections in mice, at dose 106 mg/kg, administered subcutaneously; assay type: functional; settings: route subcutaneous; how it was run: as §1

In order of rising Toxic:
1. CC1(C)N=C(N)NC(Nc2ccc(NC3=NC(C)(C)N=C(N)N3)cc2)=N1.Cl.Cl  4
2. CC1(C)N=C(N)N=C(N)N1c1ccc(OCCCCCCOc2ccc(N3C(N)=NC(N)=NC3(C)C)cc2)cc1.Cl.Cl  5
3. CC1(C)N=C(N)N=C(N)N1c1ccc(Cc2ccc(N3C(N)=NC(N)=NC3(C)C)cc2[N+](=O)[O-])c([N+](=O)[O-])c1.Cl.Cl  5
4. CC1(C)N=C(N)N=C(N)N1c1ccc2oc3ccc(N4C(N)=NC(N)=NC4(C)C)cc3c2c1.Cl.Cl  5

test system: Trypanosoma brucei rhodesiense; test: Antitrypanosomal activity was evaluated against Trypanosoma rhodesiense infections in mice, at dose 106 mg/kg, administered subcutaneously;Toxic; assay type: functional; settings: route subcutaneous; how it was run: as §1

With `CC1(C)N=C(N)N=C(N)N1c1ccc2c(c1)S(=O)(=O)c1cc(N3C(N)=NC(N)=NC3(C)C)ccc1C2.Cl.Cl` the Toxic was 4.

test system: Mus musculus; test: Antitrypanosomal activity was evaluated against Trypanosoma rhodesiense infections in mice, at dose 13 mg/kg, administered subcutaneously; assay type: functional; settings: route subcutaneous; how it was run: as §1

`CC1(C)N=C(N)N=C(N)N1c1ccc(OCCCCCCOc2ccc(N3C(N)=NC(N)=NC3(C)C)cc2)cc1.Cl.Cl` gave a Toxic of 5.

test system: Mus musculus; test: Antitrypanosomal activity was evaluated against Trypanosoma rhodesiense infections in mice, at dose 212 mg/kg, administered subcutaneously;Toxic; assay type: functional; settings: route subcutaneous; how it was run: as §1

Molecule `CC1(C)N=C(N)N=C(N)N1c1cc(Cl)c(N2C(N)=NC(N)=NC2(C)C)c(Cl)c1.Cl.Cl` has a Toxic of 4.

test system: Trypanosoma brucei rhodesiense; test: Antitrypanosomal activity was evaluated against Trypanosoma rhodesiense infections in mice, at dose 1.6 mg/kg, administered subcutaneously; assay type: functional; settings: route subcutaneous
How it was run: (§2)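 Six-week-old IUR/HA Swiss mice (30-32 g), 5 per dose, infected ip with 0.5 mL of a 1:50 000 dilution of heparinized heart blood from donor mice infected 3 days before (Wellcome CT strain). Single sc dose in peanut oil about 2 h post-inoculation. Deaths before day 4 counted toxic. ΔMST versus untreated controls; survivors at 30 days counted cured.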

In order of rising “Delta MST” value:
1. CC1(C)N=C(N)N=C(N)N1c1ccc2c(c1)S(=O)(=O)c1cc(N3C(N)=NC(N)=NC3(C)C)ccc1C2.Cl.Cl  0 days
2. CC1(C)N=C(N)N=C(N)N1c1ccc2oc3ccc(N4C(N)=NC(N)=NC4(C)C)cc3c2c1.Cl.Cl  0.2 days

test system: Trypanosoma brucei rhodesiense; test: Antitrypanosomal activity against Trypanosoma rhodesiense infections in mice, 106 mg/kg administered subcutaneously; assay type: functional; settings: route subcutaneous; how it was run: as §2

In order of rising “Delta MST” value:
1. CC1(C)N=C(N)N=C(N)N1c1ccc2c(c1)S(=O)(=O)c1cc(N3C(N)=NC(N)=NC3(C)C)ccc1C2.Cl.Cl  -0.3 days
2. CC1(C)N=C(N)N=C(N)N1c1cccc2c(N3C(N)=NC(N)=NC3(C)C)cccc12.Cl.Cl  -0.3 days
3. Cc1ccc(N2C(N)=NC(N)=NC2(C)C)cc1NC(=O)Nc1cc(N2C(N)=NC(N)=NC2(C)C)ccc1C.Cl.Cl  -0.1 days
4. CC1(C)N=C(N)N=C(N)N1c1ccc(OCCCCCCCCCCOc2ccc(N3C(N)=NC(N)=NC3(C)C)cc2)cc1.Cl.Cl  0.1 days
5. CC1(C)N=C(N)N=C(N)N1c1cc(C(=O)O)cc(N2C(N)=NC(N)=NC2(C)C)c1.Cl.Cl  0.1 days
6. CC1(C)N=C(N)N=C(N)N1c1ccc(SSc2ccc(N3C(N)=NC(N)=NC3(C)C)cc2)cc1.Cl.Cl  0.1 days
7. Cl.Cl.NC1=NC2(CCCCC2)NC(Nc2ccc(CCc3ccc(NC4=NC5(CCCCC5)NC(N)=N4)cc3)cc2)=N1  0.2 days
8. CC1(C)N=C(N)N=C(N)N1c1ccc(CC(Cc2ccc(N3C(N)=NC(N)=NC3(C)C)cc2)C(=O)O)cc1.Cl.Cl  0.2 days
9. CC1(C)N=C(N)NC(Nc2ccc(CCc3ccc(NC4=NC(C)(C)N=C(N)N4)cc3)cc2)=N1.Cl  0.8 days
10. CC1(C)N=C(N)N=C(N)N1c1ccc(OCCCCCCCCCCCCOc2ccc(N3C(N)=NC(N)=NC3(C)C)cc2)cc1.Cl.Cl  0.8 days
11. CC1(C)N=C(N)NC(Nc2ccc(NC3=NC(C)(C)N=C(N)N3)cc2)=N1.Cl.Cl  1.9 days

test system: Trypanosoma brucei rhodesiense; test: Antitrypanosomal activity was evaluated against Trypanosoma rhodesiense infections in mice, at dose 212 mg/kg, administered subcutaneously; assay type: functional; settings: route subcutaneous; how it was run: as §2

In order of falling “Delta MST” value:
1. CC1(C)N=C(N)N=C(N)N1c1ccc(OCCCCCCCCCCCCOc2ccc(N3C(N)=NC(N)=NC3(C)C)cc2)cc1.Cl.Cl  0.8 days
2. CC1(C)N=C(N)N=C(N)N1c1cc(Cl)c(N2C(N)=NC(N)=NC2(C)C)c(Cl)c1.Cl.Cl  -0.2 days

test system: Trypanosoma brucei rhodesiense; test: Anti-trypanosomal activity against Trypanosoma rhodesiense infections in mice, 26 mg/kg administered subcutaneously; assay type: functional; settings: route subcutaneous; how it was run: as §2

In order of falling “Delta MST” value:
1. CC1(C)N=C(N)NC(Nc2ccc(NC3=NC(C)(C)N=C(N)N3)cc2)=N1.Cl.Cl  1.3 days
2. CC1(C)N=C(N)N=C(N)N1c1cccc2c(N3C(N)=NC(N)=NC3(C)C)cccc12.Cl.Cl  1.1 days
3. CC1(C)N=C(N)N=C(N)N1c1ccc(Cc2ccc(N3C(N)=NC(N)=NC3(C)C)cc2[N+](=O)[O-])c([N+](=O)[O-])c1.Cl.Cl  0.6 days
4. Cl.Cl.NC1=NC2(CCCCC2)NC(Nc2ccc(CCc3ccc(NC4=NC5(CCCCC5)NC(N)=N4)cc3)cc2)=N1  0.2 days
5. CC1(C)N=C(N)NC(Nc2ccc(CCc3ccc(NC4=NC(C)(C)N=C(N)N4)cc3)cc2)=N1.Cl  0.2 days
6. CC1(C)N=C(N)N=C(N)N1c1ccc(OCCCCCCCCCCCCOc2ccc(N3C(N)=NC(N)=NC3(C)C)cc2)cc1.Cl.Cl  0.2 days
7. CC1(C)N=C(N)N=C(N)N1c1ccc(SSc2ccc(N3C(N)=NC(N)=NC3(C)C)cc2)cc1.Cl.Cl  0.1 days
8. CC1(C)N=C(N)N=C(N)N1c1ccc2c(c1)S(=O)(=O)c1cc(N3C(N)=NC(N)=NC3(C)C)ccc1C2.Cl.Cl  0 days
9. CC1(C)N=C(N)N=C(N)N1c1ccc(CC(Cc2ccc(N3C(N)=NC(N)=NC3(C)C)cc2)C(=O)O)cc1.Cl.Cl  0 days
10. CC1(C)N=C(N)N=C(N)N1c1ccc(OCCCCCCCCCCOc2ccc(N3C(N)=NC(N)=NC3(C)C)cc2)cc1.Cl.Cl  -0.1 days
11. CC1(C)N=C(N)N=C(N)N1c1cc(C(=O)O)cc(N2C(N)=NC(N)=NC2(C)C)c1.Cl.Cl  -0.1 days
12. Cc1ccc(N2C(N)=NC(N)=NC2(C)C)cc1NC(=O)Nc1cc(N2C(N)=NC(N)=NC2(C)C)ccc1C.Cl.Cl  -0.1 days
13. CC1(C)N=C(N)N=C(N)N1c1ccc2oc3ccc(N4C(N)=NC(N)=NC4(C)C)cc3c2c1.Cl.Cl  -0.2 days

test system: Trypanosoma brucei rhodesiense; test: Antitrypanosomal activity against Trypanosoma rhodesiense infections in mice, 3.3 mg/kg administered subcutaneously; assay type: functional; settings: route subcutaneous; how it was run: as §2

With `CC1(C)N=C(N)N=C(N)N1c1ccc2c(c1)S(=O)(=O)c1cc(N3C(N)=NC(N)=NC3(C)C)ccc1C2.Cl.Cl` the “Delta MST” value was 0 days.

test system: Trypanosoma brucei rhodesiense; test: Antitrypanosomal activity was evaluated against Trypanosoma rhodesiense infections in mice, at dose 424 mg/kg, administered subcutaneously; assay type: functional; settings: route subcutaneous; how it was run: as §2

In order of falling “Delta MST” value:
1. CC1(C)N=C(N)N=C(N)N1c1ccc(OCCCCCCCCCCCCOc2ccc(N3C(N)=NC(N)=NC3(C)C)cc2)cc1.Cl.Cl  0.8 days
2. CC1(C)N=C(N)N=C(N)N1c1ccc(SSc2ccc(N3C(N)=NC(N)=NC3(C)C)cc2)cc1.Cl.Cl  0.5 days
3. Cl.Cl.NC1=NC2(CCCCC2)NC(Nc2ccc(CCc3ccc(NC4=NC5(CCCCC5)NC(N)=N4)cc3)cc2)=N1  0.2 days
4. CC1(C)N=C(N)N=C(N)N1c1ccc(OCCCCCCCCCCOc2ccc(N3C(N)=NC(N)=NC3(C)C)cc2)cc1.Cl.Cl  0.1 days
5. CC1(C)N=C(N)NC(Nc2ccc(CCc3ccc(NC4=NC(C)(C)N=C(N)N4)cc3)cc2)=N1.Cl  0 days
6. CC1(C)N=C(N)N=C(N)N1c1ccc(CC(Cc2ccc(N3C(N)=NC(N)=NC3(C)C)cc2)C(=O)O)cc1.Cl.Cl  0 days
7. CC1(C)N=C(N)N=C(N)N1c1cc(C(=O)O)cc(N2C(N)=NC(N)=NC2(C)C)c1.Cl.Cl  -0.1 days
8. Cc1ccc(N2C(N)=NC(N)=NC2(C)C)cc1NC(=O)Nc1cc(N2C(N)=NC(N)=NC2(C)C)ccc1C.Cl.Cl  -0.1 days
9. CC1(C)N=C(N)N=C(N)N1c1cccc2c(N3C(N)=NC(N)=NC3(C)C)cccc12.Cl.Cl  -0.3 days

test system: Trypanosoma brucei rhodesiense; test: Antitrypanosomal activity against Trypanosoma rhodesiense infections in mice, 6.6 mg/kg administered subcutaneously; assay type: functional; settings: route subcutaneous; how it was run: as §2

In order of rising “Delta MST” value:
1. CC1(C)N=C(N)N=C(N)N1c1ccc2oc3ccc(N4C(N)=NC(N)=NC4(C)C)cc3c2c1.Cl.Cl  -0.2 days
2. CC1(C)N=C(N)N=C(N)N1c1ccc2c(c1)S(=O)(=O)c1cc(N3C(N)=NC(N)=NC3(C)C)ccc1C2.Cl.Cl  0.2 days

test system: Trypanosoma brucei rhodesiense; test: Antitrypanosomal activity was evaluated against Trypanosoma rhodesiense infections in mice, at dose 53 mg/kg, administered subcutaneously; assay type: functional; settings: route subcutaneous; how it was run: as §2

In order of rising “Delta MST” value:
1. CC1(C)N=C(N)N=C(N)N1c1cc(Cl)c(N2C(N)=NC(N)=NC2(C)C)c(Cl)c1.Cl.Cl  -0.2 days
2. CC1(C)N=C(N)N=C(N)N1c1ccc(OCCCCCCCCCCCCOc2ccc(N3C(N)=NC(N)=NC3(C)C)cc2)cc1.Cl.Cl  0.4 days
